# ChEMBL document CHEMBL1137321, “Identification of small molecule agonists of the orphan nuclear receptors liver receptor homolog-1 and steroidogenic factor-1” (J Med Chem, 2006)
# Activity calls are given as the source filed them. No cut-off for these calls is given here.
# Legend:
# [1] = molecular target: T1, Nuclear receptor subfamily 5 group A member 2 (Homo sapiens, UniProt O00482); experiment: Binding affinity to human LRH1 relative to 3-(E-Oct-4-en-4-yl)-1-phenylamino-2-phenyl-cis-bicyclo[3.3.0]oct-2-ene by FRET-based peptide recruitment assay
# How it was run: (§1)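 The apo-receptor starts with 1 equiv of bound phospholipid. EC50 determined, n = 3. Relative efficacy is normalized to the reference agonist at ±5%.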
# [2] = molecular target: T1, Nuclear receptor subfamily 5 group A member 2; experiment: Binding affinity to human LRH1 by FRET-based peptide recruitment assay; how it was run: as §1
# Steroidogenic factor 1 [3] = molecular target: T2, Steroidogenic factor 1 (Homo sapiens, UniProt Q13285); experiment: Binding affinity to human SF1 by FRET-based peptide recruitment assay
# How it was run: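 FRET assay measuring recruitment of a DAX-1 peptide (aa 1-23) to human SF-1. The apo-receptor starts with 1 equiv of bound phospholipid. Relative efficacy is normalized to the reference agonist at ±5%.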
# Steroidogenic factor 1 [4] = molecular target: T2, Steroidogenic factor 1; experiment: Binding affinity to human SF1 relative to 3-Hexyl-1-phenylamino-2-phenyl-cis-bicyclo[3.3.0]oct-2-ene1 by FRET-based peptide recruitment assay
# How it was run: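 FRET assay measuring recruitment of a DAX-1 peptide (aa 1-23) to human SF-1. The apo-receptor starts with 1 equiv of bound phospholipid. EC50 determined, n = 3. Relative efficacy is normalized to the reference agonist at ±5%.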
# [5] = molecular target: T1, Nuclear receptor subfamily 5 group A member 2; experiment: Agonist activity at human LRH1 expressed in CV1 cells assessed as SHP reporter gene transactivation by luciferase assay; format: functional, cell-based, CV-1
# [6] = molecular target: T1, Nuclear receptor subfamily 5 group A member 2; experiment: Agonist activity at human LRH1 assessed as induction of SHP mRNA expression in human primary hepatocytes at 10 uM; format: functional, cell-based; settings: Hepatocyte
# How it was run: (§2)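 Human liver cells (HepG2 cells or primary hepatocytes) treated with 10 µM compound; SHP mRNA expression quantified by quantitative PCR.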
# [7] = molecular target: T1, Nuclear receptor subfamily 5 group A member 2; experiment: Agonist activity at human LRH1 assessed as induction of SHP mRNA expression in HepG2 cells at 10 uM; format: functional, cell-based; how it was run: as §2
# T1 sequence (O00482 whole entry): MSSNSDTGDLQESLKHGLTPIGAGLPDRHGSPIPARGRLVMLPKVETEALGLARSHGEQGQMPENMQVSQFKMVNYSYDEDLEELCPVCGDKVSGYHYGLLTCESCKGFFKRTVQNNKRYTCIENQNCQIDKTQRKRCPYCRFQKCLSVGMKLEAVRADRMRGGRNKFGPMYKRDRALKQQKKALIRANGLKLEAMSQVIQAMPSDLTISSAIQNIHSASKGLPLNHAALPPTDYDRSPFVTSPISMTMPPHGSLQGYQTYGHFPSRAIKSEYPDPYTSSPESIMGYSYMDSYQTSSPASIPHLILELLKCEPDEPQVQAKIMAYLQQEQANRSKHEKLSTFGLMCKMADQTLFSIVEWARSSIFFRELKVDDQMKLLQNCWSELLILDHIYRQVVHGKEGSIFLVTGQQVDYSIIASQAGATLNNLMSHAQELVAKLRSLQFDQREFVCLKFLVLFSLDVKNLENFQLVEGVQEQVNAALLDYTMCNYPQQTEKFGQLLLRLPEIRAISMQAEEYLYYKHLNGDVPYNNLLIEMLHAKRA
# T2 sequence (Q13285 whole entry, the tested form may be a part): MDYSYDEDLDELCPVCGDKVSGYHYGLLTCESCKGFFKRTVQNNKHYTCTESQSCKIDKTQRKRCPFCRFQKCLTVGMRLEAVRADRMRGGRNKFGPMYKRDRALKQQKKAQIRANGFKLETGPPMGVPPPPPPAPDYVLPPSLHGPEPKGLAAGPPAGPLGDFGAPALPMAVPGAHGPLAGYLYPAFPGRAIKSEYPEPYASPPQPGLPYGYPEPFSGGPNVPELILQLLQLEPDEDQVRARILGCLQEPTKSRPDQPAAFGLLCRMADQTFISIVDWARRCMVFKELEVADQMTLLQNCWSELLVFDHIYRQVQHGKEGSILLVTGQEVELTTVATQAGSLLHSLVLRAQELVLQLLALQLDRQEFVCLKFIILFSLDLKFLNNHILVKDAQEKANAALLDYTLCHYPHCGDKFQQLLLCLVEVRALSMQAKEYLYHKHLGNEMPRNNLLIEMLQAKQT
Efficacy [1] [%],EC50 [2] [nM],EC50 (Steroidogenic factor 1 [3]) [nM],Efficacy (Steroidogenic factor 1 [4]) [%],EC50 [5] [nM],Activity [6],Activity [7],SMILES
20,2100,> 10000,–,–,–,–,CC1=C(c2ccccc2)[C@]2(Nc3ccccc3)CCC[C@@H]2C1 (relative stereo)
55,60,130,30,–,–,–,CCC/C=C(\CCC)C1=C(c2ccc3ccccc3c2)[C@]2(Nc3ccccc3)CCC[C@@H]2C1 (relative stereo)
–,> 10000,> 10000,–,–,–,–,CCCCCCC1=C(c2ccccc2)[C@]2(Nc3ccc(I)cc3)CCC[C@@H]2C1 (relative stereo)
–,> 10000,14,30,–,–,–,CCCCC/C=C(\CCCCC)C1=C(c2ccccc2)[C@]2(Nc3ccccc3)CCC[C@@H]2C1 (relative stereo)
45,34,–,–,–,–,–,CCCCCCC1=C(c2ccccc2)[C@]2(Nc3ccccc3)CCC[C@@H]2C1 (relative stereo)
15,90,> 10000,–,–,–,–,CCC/C=C(\CCC)C1=C(C)[C@]2(Nc3ccccc3)CCC[C@@H]2C1
–,430,–,50,1000,Active,Active,CCC/C=C(\CCC)C1=C(c2ccccc2)[C@]2(Nc3ccccc3)CCC[C@@H]2C1 (relative stereo)
–,> 10000,> 10000,–,–,–,–,CCCCCCC1=C(c2ccccc2)[C@]2(Nc3ccc(C(C)(C)C)cc3)CCC[C@@H]2C1 (relative stereo)
15,1000,700,25,–,–,–,CCCCCCC1=C(c2ccccc2)[C@]2(Nc3ccc(Cl)cc3)CCC[C@@H]2C1 (relative stereo)
50,1400,800,80,–,–,–,CC/C=C(\CC)C1=C(c2ccccc2)[C@]2(Nc3ccccc3)CCC[C@@H]2C1 (relative stereo)
–,> 10000,> 10000,–,–,–,–,CCCCCCCCCCCCC1=C(c2ccccc2)[C@]2(Nc3ccccc3)CCC[C@@H]2C1 (relative stereo)
70,160,170,35,–,–,–,CCC/C=C(\CCC)C1=C(c2ccc(Br)cc2)[C@]2(Nc3ccccc3)CCC[C@@H]2C1 (relative stereo)
25,230,180,65,–,–,–,c1ccc(N[C@@]23CCC[C@@H]2CC(C2CCCCC2)=C3c2ccccc2)cc1 (relative stereo)
35,150,120,55,–,–,–,c1ccc(N[C@@]23CCC[C@@H]2CC(c2ccccc2)=C3c2ccccc2)cc1 (relative stereo)
45,1200,> 10000,–,–,–,–,CCCCCCC1=C(c2ccccc2)[C@]2(Nc3cccc4ccccc34)CCC[C@@H]2C1 (relative stereo)
–,> 10000,> 10000,–,–,–,–,CCCCCCC1=C(c2ccccc2)[C@]2(Nc3ccc(OC(F)(F)F)cc3)CCC[C@@H]2C1 (relative stereo)
45,330,560,70,–,–,–,CCCCCCC1=C(c2ccccc2)[C@]2(Nc3cccc(F)c3)CCC[C@@H]2C1 (relative stereo)
50,12,10,90,–,–,–,CCC/C=C(\CCC)C1=C(C2CCCCC2)[C@]2(Nc3ccccc3)CCC[C@@H]2C1 (relative stereo)
25,320,130,95,–,–,–,CCCCCCCCC(C)C1=C(c2ccccc2)[C@]2(Nc3ccccc3)CCC[C@@H]2C1 (relative stereo)
115,100,140,45,–,–,–,CCC/C=C(\CCC)C1=C(c2cccc(OC)c2)[C@]2(Nc3ccccc3)CCC[C@@H]2C1 (relative stereo)
50,22,30,95,–,–,–,CCC/C=C(\CCC)C1=C(CCCC)[C@]2(Nc3ccccc3)CCC[C@@H]2C1 (relative stereo)
45,70,130,90,–,–,–,CCCCC(C)C1=C(c2ccccc2)[C@]2(Nc3ccccc3)CCC[C@@H]2C1 (relative stereo)
30,30,11,20,–,–,–,CCCCCCC1=C(c2ccccc2)[C@]2(Nc3cccc(C)c3C)CCC[C@@H]2C1 (relative stereo)
